Square brackets hold non-standard residues; d marks the D form. Ends that are not written are not given here.
Assays:
[1] = biological target: MC1 receptor (B16/F1 melanoma cells) (Mus musculus, UniProt Q01727); conditions: read-out: MC1 receptor binding affinity; cited from earlier work
B16/F1 melanoma cells = experiment: Clonogenic cytotoxicity; assay type: cell-based, murine; conditions: 0.1 μM peptide, 3 h incubation at 37 °C, colonies over 6 days
Outline: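 B16/F1 cells seeded at 200 cells/well and held overnight at 37 °C. After a wash with RPMI 1640, cells were exposed for 3 h at 37 °C to 0.1 μM test peptide in medium; controls received medium only. After two PBS washes, colonies grew for 6 days with medium changed every other day. Cells were fixed in methanol:glacial acetic acid (3:1) and hematoxylin-stained; colonies >50 cells scored as survivors. Survival normalized to untreated (100%); unpaired Student's t-test.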

MC1 receptor (B16/F1 melanoma cells), sequence (Q01727 whole entry): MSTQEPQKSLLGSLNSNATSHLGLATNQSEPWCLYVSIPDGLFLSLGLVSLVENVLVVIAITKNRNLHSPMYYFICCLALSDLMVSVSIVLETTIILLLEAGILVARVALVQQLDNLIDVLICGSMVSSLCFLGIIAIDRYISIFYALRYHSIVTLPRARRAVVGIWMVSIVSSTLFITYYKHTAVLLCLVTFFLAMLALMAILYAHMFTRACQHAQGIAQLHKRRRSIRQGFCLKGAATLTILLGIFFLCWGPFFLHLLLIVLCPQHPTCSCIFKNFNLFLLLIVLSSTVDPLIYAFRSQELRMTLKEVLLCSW

| Substance | IC50 [1] [nM] | decrease in clonogenic survival compared to untreated group (B16/F1 melanoma cells) [%] |
| --- | --- | --- |
| [Cys^3,4,10, D-Phe^7, Arg^11]α-MSH3-13 (CCEH[dF]RWCRPV; not fully specified (C-terminus); ends and bridges not checked) [(Arg^11)CCMSH] | 1.7 |  |
| [Cys^3,4,10, D-Phe^7, Arg^11]α-MSH3-13 [(Arg^11)CCMSH] |  | 11 |

Reference: publication PMC3621710 (Bioconjugate chemistry, 2009)
